# Screens: PubChem BioAssay, Sanford-Burnham Center for Chemical Genomics
# Apaf-1 inh = blocks human Apaf-1 apoptosome activity | AID 489030 | 330,000 tested, 0.71% active | reconstituted apoptosome caspase-3 activity, DEVD-Rh110 fluorescence | inhibition, % at 20 µM | O14727; active = inhibition of at least 40% at 20 µM;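 also: plate controls were DMSO wells for no effect and DEVD-CHO caspase inhibitor wells for full effect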
#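 System: reconstituted apoptosome with Apaf-1, cytochrome c, caspase-9, procaspase-3, dATP; Signal: Rh110 fluorescence intensity; Schedule: 30 min compound preincubation, 50 min activation, room temperature; Reagent: cytochrome c trigger plus (Z-DEVD)2-Rh110 caspase-3 substrate.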
# SENP8 block-1 = blocks the human protease SENP8 | purified SENP8, Z-RLRGG-aminoluciferin cleavage, luminescence | inhibition, % at 10 µM | 330,000 tested, 1.2% active | Q96LD8; in the data active = inhibition above about 50%
# SENP8 block-2 = SENP8 (human) protease inhibition. recombinant SENP8, Nedd8 substrate fluorescence. AID 602440. inhibition, % at 20 µM. 360,000 tested, 0.64% active. Q96LD8; in the data active = inhibition mostly above about 40%, no sharp cut-off; inactive = mostly below about 27%
# SENP7 block = inhibitors of human SENP7 protease | AID 434973 | recombinant SENP7, Z-RLRGG-aminoluciferin luminescence, 40 min | inhibition, % at 5 µM | 330,000 tested, 1.5% active;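 active = inhibition above about 50% at the single test dose, limit read from the data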;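 also: plate controls were DMSO with enzyme for no effect and no enzyme buffer wells for full effect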
# UBC13 polyUb = inhibitors of human UBC13 polyubiquitin chain formation | P61088 | TR-FRET | inhibition, % at 20 µM | 330,000 tested, 0.47% active; in the data active = inhibition above about 45%, passing the limit was not always enough
# SENP6 block = inhibitors of human SENP6 protease; inhibition, % at 10 µM; Recombinant SENP6 catalytic domain, aminoluciferin luminescence; 330,000 tested, 1.8% active; Q9GZR1;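 active = inhibition above about 50% at the single tested dose, limit read from the data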;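 also: plate controls were DMSO wells with enzyme for no effect and DMSO wells lacking enzyme for full effect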
# Apaf-1 inh conf2 = confirmation of Apaf-1 inhibitors | 1,800 tested, 25% active | shares compounds with Apaf-1 inh | reconstituted apoptosome, caspase-3 DEVD-Rh110 fluorescence | inhibition, % at 20 µM;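 active = mean inhibition of at least 40% at 20 µM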;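 also: plate controls were DMSO wells for no effect and DEVD-CHO caspase inhibitor control wells for full effect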
# Rh110 quench = Rh110 signal interference in Apaf-1 inhibitor counter-screen | shares compounds with Apaf-1 inh | Rh110 fluorescence interference, quenched caspase reaction | activation (fluorescence interference), % at 20 µM | 1,800 tested, under 10 active;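 active = signal rise of 40% or more at 20 µM, treated as a fluorescence artifact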
# Apaf1 inh interf = shows fluorescence interference in the Apaf-1 inhibitor assay format. shares compounds with Apaf-1 inh. fluorescence interference counterscreen, Apaf-1 assay format. IC50, µM. 460 tested, under 10 active. AID 588538; call rule not given here
# Numbers without * were called inactive; i = inactive; / = no result given; ! = not confirmed by another sample. Shown are actives, neighbours in structure and some others; about 3% of the full set was active somewhere.
SMILES,Apaf-1 inh,SENP8 block-1,SENP8 block-2,SENP7 block,UBC13 polyUb,SENP6 block,Apaf-1 inh conf2,Rh110 quench,others
CC(=O)N1CCc2c(sc(NC(=O)c3ccc(S(=O)(=O)N(C)CC4CCCO4)cc3)c2C(N)=O)C1 (centres undefined),/,/,-61,/,/,/,/,/,
CNC[C@H]1OCCCC[C@H](C)Oc2ccc(NC(=O)CCCN(C)C)cc2C(=O)N([C@H](C)CO)C[C@@H]1C,/,/,17,/,/,/,/,/,
O=c1cc(-c2ccc(F)cc2)[nH][nH]1,50*,-6,28,6,-14,-1,2,-8,
CC(C)NC(=O)NNC(=O)c1nn(-c2ccc(F)cc2)ccc1=O,-7,0,6,-2,33,-17,/,/,
Cc1ccc(C)c2[nH]c(=O)c(C(c3nnnn3CCc3ccccc3)N3CCOCC3)cc12 (centres undefined),18,-6,-138,-9,-4,-27,/,/,
O=C1NC(=Nc2ccccc2Cl)S/C1=C\c1ccc(C(=O)O)cc1,2,29,20,13,-10,30,/,/,
C[C@@H]1CN([C@@H](C)CO)C(=O)CCCn2nncc2CO[C@@H]1CN(C)C(=O)Nc1cccc(C(F)(F)F)c1,/,/,8,/,/,/,/,/,
CN1C(=O)/C(=C2\SC(N3CCCCCC3)=NC2=O)c2ccccc21,3,-23,13,-3,-72,-12,/,/,
C#CCOCCOCCOCCNc1nc(N2CCN(C(=O)[C@H](CCCCN)n3cc(CC(C)O)nn3)CC2)nc(N2CCN(C(=O)[C@H](Cc3ccc(O)cc3)n3cc(CCO)nn3)CC2)n1 (some centres undefined),/,/,8,/,/,/,/,/,
Cc1ccccc1NC(=O)c1ccc2ccccc2c1,-8,4,-2,32,0,25,/,/,
CN1CCc2cccc3c2[C@H]1Cc1ccc(O)c(O)c1-3,42*!,-1,-88,-6,4,21,6,7,
COc1ccc(NC(=O)c2cc(C3CCCCN3S(=O)(=O)c3ccccc3)on2)c(C)c1 (centres undefined),/,/,-4,/,/,/,/,/,
CC1=NN(c2ccc(C)cc2)C(=O)/C1=C\c1ccc(Br)s1,89*,2,9,22,-8,12,18,5,
CC(=O)N(Cc1ccc(F)cc1)C1=C(NCCc2ccccc2)C(=O)c2ccccc2C1=O,78*,31,76*,30,-67,48,76*,3,Apaf1 inh interf=>100
Cc1ccsc1C(=O)N1CCC1(C)C(=O)NCCC#N (centres undefined),/,/,13,/,/,/,/,/,
O=C1c2ccccc2C(=O)c2c1ccc1c(=O)n(C3CCCCC3)[nH]c21,2,-8,33,-3,-131,17,/,/,
COc1ccc(/C=C2/C(=O)N(c3cccc(F)c3)N=C2C)c(OC)c1,90*,-2,41*,49,-22,20,17,2,
COc1ccc(-c2c(C#Cc3ccc(N(C)C)cc3)c3ccccc3n2C)cc1,57*,-11,i,-15,-14,-16,17,5,
Cc1cc(NC(=O)CCCn2nc([N+](=O)[O-])c(Br)c2C)no1,40*,7,14,-1,4,-5,2,-2,
CNS(=O)(=O)c1cccc(C(=O)OCC(=O)c2c(N)n(Cc3ccccc3)c(=O)n(C)c2=O)c1,/,/,0,/,/,/,/,/,
CCCCCCCCN1C(=O)[C@H](CC(=O)NCc2ccc(OC)c(OC)c2)C[C@@]2(C(=O)OC)CCCCC=C12,/,/,4,/,/,/,/,/,
CC1(C)OC2CC3C4CCC5=CC(=O)C=CC5(C)C4(F)C(O)CC3(C)C2(C(=O)CO)O1 (centres undefined),/,/,-7,/,/,/,/,/,
CCOC(=O)c1ccc(-n2[nH]c(-c3ccccc3)cc2=O)cc1,43*,-9,27,10,-19,25,25,1,
COc1ccc(N[C@@H]2CCN3C(=O)c4ccccc4[C@@H]3C[C@H]2O)cc1,17,/,13,5,/,/,/,/,
COC(=O)c1c(-c2ccc(F)cc2)csc1NC(=O)c1ccco1,8,-11,-496,-4,17,-3,/,/,
SMILES,Apaf-1 inh,SENP8 block-1,SENP8 block-2,SENP7 block,UBC13 polyUb,SENP6 block,Apaf-1 inh conf2,Rh110 quench,others
CN(C=[N+](C)C)c1cccc2c1C(=O)c1ccccc1C2=O,43*,-4,14,4,-42,12,21,13,
O=C1C(NS(=O)(=O)c2cccs2)=C(N2CCN(c3ccccc3)CC2)C(=O)c2ccccc21,41*,5,69*,11,-53,9,25,5,
CCOC(=O)N1CCN(c2cc(NCCC(=O)O)c3c4c(onc24)-c2ccccc2C3=O)CC1,75*,26,88*,26,-207,48,54*,-8,Apaf1 inh interf=6.3*
CCCCC1=CC2=C(c3ccco3)C(=O)C(C)(OC(=O)c3ccc(OC)cc3)C(=O)C2=CN1C1CC1 (centres undefined),40*,-14,-14,14,15,10,14,2,
O=C1NC(=S)S/C1=C\c1cccc([N+](=O)[O-])c1,/,/,16,/,/,/,/,/,
COCCN(C(=O)CSc1nc(N)cc(=O)[nH]1)c1c(N)n(Cc2ccccc2)c(=O)[nH]c1=O,45*,12,1,3,0,7,2,4,
N/C(=N\OC(=O)c1ccc(Cl)cc1Cl)c1cccnc1,76*,61*,6,72*,-5,42,9,5,
COc1ccc(C(N)c2csc(Nc3ccc(C(=O)NCCCO)cn3)n2)cc1 (centres undefined),/,/,-394,/,/,/,/,/,
CCCCNc1c(-c2ccc(SC(C)CC)cc2)nc2cnccn12 (centres undefined),60*,-1,-482,-2,40,-14,46*,33,Apaf1 inh interf=>100
COc1ccc2[nH]c(=O)c(CNc3ccccc3OC)cc2c1,51*,8,-208,2,-29,6,43*,5,Apaf1 inh interf=>100
CC1=NN(c2ccc(C)c(C)c2)C(=O)/C1=C/c1ccc2c(c1)n(C)c(=O)n2C,94*,2,29,21,-26,14,13,5,
CN1C=CC(=C[N+](=O)[O-])N(C)C1=O,/,/,13,/,/,/,/,/,
O=C1c2ccccc2[C@@H]2C[C@@H](O)[C@H](Nc3cccc4ccccc34)CCN12,53*,/,-254,18,/,/,28,8,
O=C(NCCCN1CCc2ccccc2C1)C1CCN(c2nnc(-n3cccc3)s2)CC1,51*,-5,8,-7,32,-12,24,9,
CC(=O)Nc1ccc(-c2csc(Nc3ncccn3)n2)cc1,-37,-8,8,18,15,1,/,/,
COc1ccc(-n2c(N)c(C(=O)NCc3ccco3)c3nc4ccccc4nc32)c(OC)c1,65*,9,-402,9,-35,32,16,0,
